High-throughput results: PubChem BioAssay, The Scripps Research Institute Molecular Screening Center
This is a sample that favours compounds with a hit; in the whole collection about 1.8% have one here.
Tn6 DDE FP – disrupts Tn6 cyclic peptide binding to fibrin D-Dimer-E complex. inhibition, % at 8.3 µM. Fibrin DD(E) TRITC-Tn6 fluorescence polarization displacement. AID 720509. P02675. actives 0.21% (n = 370,000);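 active = inhibition above a per-campaign cutoff: mean of compounds within control limits plus 3 SD, cut at about 15% in these data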;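 note: 0% = median of all compound wells on the plate and 100% = blocking peptide control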
Tn7 DDE FP – inhibitors of Tn7 peptide binding to human fibrin DD(E); AID 720508; inhibition, % at 8.3 µM; FP displacement of FITC-Tn7 peptide from fibrin DD(E); 0% = median of compound wells per plate; actives 0.13% (n = 370,000);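 active = inhibition above the mean of compounds falling within the control limits plus 3 SD of them, cut at about 14% in these data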;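 note: 0% = plate median of compound wells and 100% = 10 µM Aha-Tn7 peptide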
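System: human fibrin DD(E); quantity: Fibrin-DD(E) at 2 µM final; also added: fluorescent Tn7 probe at 0.1 µM; compound dosing: single nominal test concentration of 8.3 µM per compound; schedule: 10 min preincubation, 3 h with tracer, room temperature; detection: fluorescence polarization of the labelled Tn7 tracer; repeats: one replicate per compound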
TCR-CD3 inh – blocks the human TCR-CD3 interaction; TAMRA-labeled TCR probe fluorescence, biochemical; inhibition, % at 9.4 µM; actives 0.37% (n = 360,000); AID 651800; in the data active = inhibition above about 19%;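 note: recombinant mutant TCR 2C K166C tagged with TAMRA read by polarization; 0% = receptor in buffer alone and 100% = receptor with positive control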
SIAE primary – human SIAE inhibition, primary screen. Q9HAT2. SIAE FP-Rh probe binding, fluorescence polarization. inhibition, % at 9.66 µM. actives 0.69% (n = 370,000). AID 1053197;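 active = inhibition above a cutoff: mean of compounds within the control limits plus 3 SD of those, cut at about 17% in these data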;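 note: 0% = plate median of compound wells and 100% = probe without SIAE protein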
mABHD4 FP – inhibits mouse alpha/beta hydrolase domain 4; purified mABHD4, FP-Rh probe fluorescence polarization; Q8VD66; inhibition, % at 8.92 µM; AID 720543; actives 0.54% (n = 370,000);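 active = inhibition exceeding the mean over every tested compound plus 3 SD, cut at about 30% in these data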;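 note: 0% = plate median of compound wells and 100% = S159A mutant with DMSO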
Target sequence (Q8VD66 whole entry, looked up, the tested form may be a part): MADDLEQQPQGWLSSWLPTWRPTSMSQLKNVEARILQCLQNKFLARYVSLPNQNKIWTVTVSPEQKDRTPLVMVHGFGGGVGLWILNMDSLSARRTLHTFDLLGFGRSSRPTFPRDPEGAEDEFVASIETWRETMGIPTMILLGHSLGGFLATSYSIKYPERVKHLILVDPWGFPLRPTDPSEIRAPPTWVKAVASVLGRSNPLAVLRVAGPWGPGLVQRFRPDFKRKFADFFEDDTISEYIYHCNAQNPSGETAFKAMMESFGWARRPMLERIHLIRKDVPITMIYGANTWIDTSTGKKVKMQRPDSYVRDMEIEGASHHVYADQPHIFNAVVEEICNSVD
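Doses – 8.92 µM, single dose · Material – wild-type mouse ABHD4 protein · Replication – single well per compound (singlicate) · Measure – percent inhibition of probe binding, normalized to plate controls · Schedule – 45 min compound pre-incubation plus 60 min probe step, 25 °C · Detection – fluorescence polarization with parallel and perpendicular emission, 525/598 nm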
HTRA1 inhibitor – HTRA1 (human) protease inhibition | Q92743 | recombinant HTRA1, FP-rhodamine activity-based probe, fluorescence polarization | inhibition, % at 5.96 µM | actives 0.5% (n = 340,000) | AID 504803; in the data active = inhibition above about 36%;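 note: 0% = enzyme with DMSO and 100% = wells lacking enzyme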
Tn6 DDE ctr – counter-screen for inhibitors of Tn6 peptide binding to fibrin DD(E) | shares compounds with Tn6 DDE FP | TRITC-Tn6 fluorescence polarization displacement; 0% = median of compound wells, not DMSO | actives 2% (n = 680) | AID 720621 | inhibition, % at 8.3 µM;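 active = inhibition above the mean of test compounds lying between the control limits plus 3 SD of those, cut at about 14% in these data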;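 note: 0% = median of compound wells and 100% = wells with Aha-Tn7 blocking peptide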
Tn6 DDE conf – confirmation of inhibitors of Tn6 binding to human fibrin DD(E); shares compounds with Tn6 DDE FP; FP displacement of TRITC-Tn6 peptide from DD(E); 0% = per-plate median of test wells; inhibition, % at 8.3 µM; actives 10% (n = 680);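 active = inhibition above the mean of compounds lying within the control limits plus 3 SD, cut at about 16% in these data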;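 note: 100% = high control wells holding a competing inhibitor peptide at 10 µM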
Numbers without * were called inactive; . = no result given; ! = a repeat was not active.

SMILES	Tn6 DDE FP	Tn7 DDE FP	TCR-CD3 inh	SIAE primary	mABHD4 FP	HTRA1 inhibitor	Tn6 DDE ctr	Tn6 DDE conf
O=C(NNC(=S)NC(=O)c1ccccc1)c1cccnc1	-2	6	9	-2	7	0	.	.
CCc1ccc(N(CC(=O)N2CCCCCC2)S(C)(=O)=O)cc1	-1	2	-3	-6	4	3	.	.
COc1ccccc1CCC(=O)Nc1nccs1	3	1	-4	-5	3	-7	.	.
COc1cc2c(NCCCCCCO[N+](=O)[O-])ncnc2c(OC)c1OC	-6	-2	-3	2	2	.	.	.
O=C(NCc1ccccc1Br)C1CCCO1 (stereo not drawn)	7	3	14	-2	-1	2	.	.
CC1=[N+](C)c2ccc3ccccc3c2C1(C)C	55*	-2	-41	-123	-83	-35	-1	8
CCc1cccc(C)c1NC(=S)NCc1ccc2c(c1)cc(C)n2C	3	-8	11	4	9	23	.	.
COc1cccc(OCC(=O)Nc2ccccc2NC(C)=O)c1	17*	-7	5	-3	4	3	-1	-2
Cc1ccc(Cl)cc1NC1=C/C(=N\S(=O)(=O)c2cccs2)c2ccccc2C1=O	53*	-2	-2	7	22	40*!	8	6
CN(c1ccccc1C(=O)N1CCN(c2ccccc2F)CC1)S(=O)(=O)c1ccccc1	-1	-3	6	-2	1	-2	.	.
COc1cc([N+](=O)[O-])cc(/C=C2/SC(=S)N(Cc3ccccc3)C2=O)c1O	56*	1	-68	-107	-157	-80	0	34*
NC(=O)c1sc(=S)n2c1[nH]c(=O)c1sccc12	-6	-10	-2	-26	7	-2	.	.
CCCCN(C)C(=O)CN1C(=O)C2CCCCN2C(=O)c2ccccc21 (stereo not drawn)	-1	5	.	0	-3	.	.	.
COc1ccc(-c2sc3ccccc3c2-c2ccc(OCCN3CCCCC3)cc2)cc1	-1	3	2	4	11	-19	.	.
CCCc1cn(CC(C)n2c(=O)c3ccccc3n2Cc2cc(C(C)C)no2)nn1 (stereo not drawn)	4	1	5	0	-4	.	.	.
N=c1c[n+](N2CCOCC2)[n-]o1	19*	1	12	-16	3	3	-8	-19
CCCC(=O)Nc1cc(OC)c(NC(=S)Nc2ccc(CC)cc2)cc1OC	36*	4	7	10	28	2	4	3
CC12CCC(C(=O)NCC3CCCO3)(OC1=O)C2(C)C (stereo not drawn)	16*	2	4	-6	3	3	4	3
CCC1=C(CC2NCCc3ccccc32)CC2c3cc(OC)c(OC)cc3CCN2C1 (stereo not drawn)	23*	9	14	12	13	6	4	3
Cc1cc2cc(CNC(=O)CC(C)C)ccc2n1C	16*	-2	9	-5	9	-5	-2	-13
CCCn1c(N)c(N(CCOC)C(=O)c2cc(C)cc(C)c2)c(=O)[nH]c1=O	6	-4	3	-1	1	2	.	.
O=c1oc2ccccc2cc1C1=Nn2c(nnc2-c2cccnc2)SC1	15*	-1	-1	0	-2	-5	9	3
O=C1Nc2ccccc2-n2nnnc2C1N1CCc2ccccc2C1 (stereo not drawn)	13	-3	12	0	2	.	.	.
Cc1c(C)n(C)c2ccc(C(=O)NCc3cccs3)cc12	35*	-6	-27	-138	-100	-17	2	2
CC(C)(C)n1nc2c(c1NC(=O)COc1ccc(F)cc1)CS(=O)(=O)C2	16*	9	3	0	4	0	-9	-11
SMILES	Tn6 DDE FP	Tn7 DDE FP	TCR-CD3 inh	SIAE primary	mABHD4 FP	HTRA1 inhibitor	Tn6 DDE ctr	Tn6 DDE conf
C[C@H](O)[C@@H]1CN2CCc3c([nH]c4c(-c5ccc6c(c5)OCO6)cccc34)[C@@H]2C[C@@H]1N(C)C(=O)NC1CCCCC1	1	-6	.	-1	4	.	.	.
O=C(Nc1ccc(Cl)cc1)c1csc([C@@H]2C[C@H](O)[C@@H](CO)O2)n1	6	4	1	1	0	.	.	.
O=S(=O)(Nc1ccc(Cl)cc1NS(=O)(=O)c1ccccc1)c1ccccc1	19*	9	7	0	12	1	4	1
CCOC(=O)C1Nc2ccc(C)cc2C2C=CCC12 (stereo not drawn)	-3	-4	0	9	22	34	.	.
Cc1nnc2sc(-c3cccc4ccccc34)nn12	17*	-1	0	-2	-2	-3	-7	-10
Cc1cccc(C(=O)c2ccccc2C(=O)O)c1O	1	-11	10	2	6	3	.	.
Cc1ccc(CSc2ncn(-c3ccccc3)n2)cc1	16*	1	5	0	-10	-11	4	-2
CCCC(=O)Nc1cc(OC)c(NC(=S)Nc2cccc(C)c2)cc1OC	26*	-3	3	9	25	4	-3	-18
COc1ccc(C(=O)N/C=C/n2cnc3cc(C(F)(F)F)ccc32)cc1	16*	11	2	-2	-6	-2	3	0
O=C(NCc1c[nH]c2ccccc12)c1ccccc1	-1	-6	-14	-1	2	-1	.	.
Cc1csc(NC(=O)CSc2nc(=O)n(CCN(C)C)c3c2CCCC3)n1	-6	-2	7	3	3	-7	.	.
CN(C)CCCNC(=O)c1ccc(-c2cc3nc(NCc4cccnc4)n(C)c(=O)c3s2)cc1	-2	-3	5	-14	-5	.	.	.
CC(Oc1ccc2c(c1)c1ccnc3c4ccccc4c(=O)n2c13)C(=O)NCCN1CCOCC1 (stereo not drawn)	36*	-1	13	-19	4	-34	4	8
Oc1ccc(/C=N/n2c(-c3ccco3)csc2=Nc2cccnc2)c(O)c1	-21	2	3	5	21	8	.	.
N#CC1=C2N=C(N)c3ccccc3N2C2=C(C(=O)CCC2)C1c1ccc(F)cc1 (stereo not drawn)	2	-7	-3	3	8	-5	.	.
